High-throughput results: PubChem BioAssay, several laboratories
Only some compounds are listed: those with a hit (about 1.9% of all), similar ones and a draw of the others.
GAA850 FXN act = FXN promoter activators, primary screen, cell-based, luciferase luminescence, HEK293 lucGAA850 | HEK293 lucGAA850 FXN promoter luciferase reporter, 24 h; percent of 10 µM SAHA response | activation, % at 6 µM | 360,000 tested, 0.56% active;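 active means activation above the average of all compounds screened plus 3 SD, cutoff fixed separately per campaign, cut at about 7.5% in these data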
ABHD5-PLIN5 inh = ABHD5-PLIN5 interaction inhibitors, primary screen, cell lysate, split luciferase complementation, luminescence | Split G. princeps luciferase complementation, 4 h | inhibition, % at 4 µM | 360,000 tested, 0.78% active | AID 602281, 2012;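 active means inhibition above the mean inhibition across every tested compound plus 3 SD, cut at about 22% in these data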
Rad51 HR inh = human RAD51 strand exchange inhibitors, primary screen, biochemical, fluorescence. DNA repair protein RAD51 homolog 1 (Homo sapiens), Q06609. hRad51 DNA strand exchange, fluorescence dequenching. inhibition, % at 10 µM. 200,000 tested, 0.085% active. AID 1385, 2008;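 active means inhibition above 40% at the single screening dose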
Target sequence (Q06609 whole entry, looked up): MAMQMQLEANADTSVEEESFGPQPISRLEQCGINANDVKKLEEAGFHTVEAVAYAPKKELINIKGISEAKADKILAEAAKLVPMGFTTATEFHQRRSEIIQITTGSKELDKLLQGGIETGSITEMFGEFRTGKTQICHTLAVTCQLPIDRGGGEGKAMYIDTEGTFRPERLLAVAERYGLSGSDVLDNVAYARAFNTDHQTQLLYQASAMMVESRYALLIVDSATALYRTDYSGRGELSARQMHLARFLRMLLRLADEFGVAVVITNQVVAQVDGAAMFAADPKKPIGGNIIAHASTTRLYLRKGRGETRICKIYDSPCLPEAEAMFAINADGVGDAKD
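material = hRad51 filaments on single-stranded DNA | timing = filaments 15 min 37 °C, then compound 30 min | signal = FRET fluorescence dequenching, excitation 485 nm, emission 520 nm | benchmarks = control wells and blank wells on each plate | evaluation = percent inhibition relative to plate controls and blanks | compound = 10 µM final, single point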
TAG inh = inhibitors of triacylglycerol accumulation, primary screen, cell-based, uHTS, fluorescence, H9c2; inhibition, % at 12.5 µM; H9c2 cells, Nile Red lipid (TAG) fluorescence; cells loaded with 200 µM oleic acid; 230,000 tested, 0.66% active;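 active means pattern-corrected inhibition of lipid staining of at least 50% with the nuclear-stain viability signal not falling by more than 50%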
HIF act = HIF pathway transcriptional activators, primary screen, cell-based, U2OS HRE-luciferase, luminescence; U2OS HRE-luciferase reporter; normalized: DMSO 0%, desferrioxamine 100%; activation, % at 7.5 µM (by protocol); 300,000 tested, 0.32% active;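 active means mean activation of at least 10% of the iron chelator positive control signal, with at least half of replicates also reaching 10%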
Hsp70 activator = Hsp70 transcriptional activators, primary screen, cell-based, HeLa, Hsp70 promoter luciferase, luminescence, 10 µM; HeLa Hsp70 promoter luciferase reporter; scaled: vehicle 0, proteasome-inhibitor control 100%; activation, % at 10 µM; 200,000 tested, 0.04% active; AID 1203, 2008;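 active means activation above the mean across all tested compounds plus 3 SD, cutoff set per campaign, cut at about 5.5% in these data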
A number is an active result.

Results for CCc1ccc(C2C(=O)c3ccccc3C2=O)cc1 ?
GAA850 FXN act: inactive; ABHD5-PLIN5 inh: inactive; TAG inh: inactive; HIF act: 16.0

What do the screens show for `Cc1occc1C(=O)NC1CCCCCC1`?
GAA850 FXN act: inactive; ABHD5-PLIN5 inh: inactive; Rad51 HR inh: inactive; TAG inh: inactive; HIF act: 13; Hsp70 activator: inactive

What do the screens show for `COc1ccc(-c2cc(C(F)(F)F)n3ncc(C(=O)NCc4ccco4)c3n2)cc1`?
GAA850 FXN act: inactive; ABHD5-PLIN5 inh: 23; TAG inh: inactive; HIF act: inactive; Hsp70 activator: inactive

Results for O=C1c2ccccc2CN1C(CO)Cc1ccccc1 (stereo unspecified) ?
GAA850 FXN act: inactive; ABHD5-PLIN5 inh: inactive; HIF act: inactive

What do the screens show for `CCOc1cc2[nH]c(=S)n(CCCC(=O)NCc3ccccn3)c(=O)c2cc1OCC`?
GAA850 FXN act: inactive; ABHD5-PLIN5 inh: inactive; HIF act: inactive

Results for COc1ccc(CCNC(=O)c2cc(-c3cccs3)on2)cc1OC ?
GAA850 FXN act: 16; ABHD5-PLIN5 inh: inactive; Rad51 HR inh: inactive; HIF act: 16; Hsp70 activator: inactive

What do the screens show for `COc1ccc(N=C(C)C2C(=O)c3ccccc3C2=O)cc1`?
ABHD5-PLIN5 inh: inactive

How did O=Nc1c(O)c2ccccc2c2ccccc12 do in these assays?
GAA850 FXN act: inactive; ABHD5-PLIN5 inh: inactive; TAG inh: 98.5; HIF act: inactive

What do the screens show for `O=C(CCCc1ccccc1)Nc1ccccn1`?
GAA850 FXN act: inactive; ABHD5-PLIN5 inh: inactive; Rad51 HR inh: inactive; TAG inh: inactive; HIF act: 15; Hsp70 activator: inactive

What do the screens show for `O=c1cc(-c2ccccc2Cl)oc2ccc([N+](=O)[O-])c(O)c12`?
GAA850 FXN act: inactive; ABHD5-PLIN5 inh: inactive; Rad51 HR inh: 60; TAG inh: inactive; HIF act: inactive; Hsp70 activator: inactive

What do the screens show for `CCCCC(=O)NC(c1ccc(Cl)cc1Cl)c1ccc2cccnc2c1O` (stereo unspecified)?
GAA850 FXN act: inactive; ABHD5-PLIN5 inh: inactive; HIF act: 28

What do the screens show for `COC(=O)C[C@H]1c2ccccc2S(=O)(=O)N1Cc1ccc(OC)cc1`?
GAA850 FXN act: inactive; ABHD5-PLIN5 inh: inactive; Rad51 HR inh: inactive; TAG inh: inactive; HIF act: inactive

How did CC(=O)Nc1cccc(NC(=S)Nc2ccc(F)cc2F)c1 do in these assays?
GAA850 FXN act: inactive; ABHD5-PLIN5 inh: inactive; Rad51 HR inh: inactive; TAG inh: inactive; HIF act: inactive; Hsp70 activator: inactive

What do the screens show for `CCCN(CCC)C(C)C(=O)NCC1(c2ccccc2)CCCC1` (stereo unspecified)?
GAA850 FXN act: inactive; ABHD5-PLIN5 inh: inactive; Rad51 HR inh: inactive; TAG inh: inactive; HIF act: 719; Hsp70 activator: inactive

Results for O=C(N/N=C/C(Br)=C/c1ccccc1)c1ccc([N+](=O)[O-])cc1 ?
GAA850 FXN act: inactive; ABHD5-PLIN5 inh: inactive; HIF act: inactive

Results for CC(C)(C)NC(=O)CSc1ccc(S(=O)(=O)N2CCOCC2)cn1 ?
GAA850 FXN act: inactive; ABHD5-PLIN5 inh: inactive; TAG inh: inactive

How did O=C(CC1C(=O)NCCN1Cc1ccccc1C(F)(F)F)NC1CCC1 (stereo unspecified) do in these assays?
GAA850 FXN act: inactive; ABHD5-PLIN5 inh: inactive; TAG inh: inactive; HIF act: inactive

How did COc1ccc(CC(=O)N2CCN(C(=O)Cc3ccc(OC)cc3)CC2)cc1 do in these assays?
GAA850 FXN act: inactive; ABHD5-PLIN5 inh: inactive; TAG inh: inactive; HIF act: 364.6; Hsp70 activator: inactive

What do the screens show for `Nc1ccc(Cl)c(-c2nc3ncccc3o2)c1`?
GAA850 FXN act: inactive; ABHD5-PLIN5 inh: inactive; Rad51 HR inh: inactive; TAG inh: inactive; HIF act: inactive; Hsp70 activator: inactive

How did O=C1NC[C@H](c2ccccc2)OC(=O)[C@H](Cc2ccc(F)cc2)C/C=C\C[C@H]1CC(=O)N(CCO)Cc1ccccc1 do in these assays?
GAA850 FXN act: inactive; ABHD5-PLIN5 inh: inactive; TAG inh: inactive

Results for C=CCN1C(=O)/C(=C/C(=O)OC)S/C1=N\NC(=O)c1ccccc1 ?
GAA850 FXN act: inactive; ABHD5-PLIN5 inh: 23; TAG inh: inactive; HIF act: inactive

Results for CCN(CC)c1ccc(/C=C2\CCC(/C=C(\C#N)C(=O)Nc3ccccc3F)=C2N2CCOCC2)cc1 ?
GAA850 FXN act: inactive; ABHD5-PLIN5 inh: inactive; Rad51 HR inh: inactive; HIF act: inactive; Hsp70 activator: inactive

What do the screens show for `CCCCCCCC1CC(=O)C=C(C)C1C(=O)OCC` (stereo unspecified)?
GAA850 FXN act: inactive; ABHD5-PLIN5 inh: inactive; Rad51 HR inh: inactive; TAG inh: inactive; HIF act: 80.6

What do the screens show for `CC[C@@H](C)[C@@H]1CN([C@@H](C)CN2CCC[C@H]2CN2C(N)=NC[C@H]2CC(C)C)C(=N)N1CCc1ccc(Cl)c(Cl)c1`?
GAA850 FXN act: inactive; ABHD5-PLIN5 inh: 29.6; TAG inh: inactive

What do the screens show for `COc1cc(C=CC(=O)c2cc(OC)c(OC)c(OC)c2)cc(OC)c1OC`?
GAA850 FXN act: inactive; ABHD5-PLIN5 inh: inactive; TAG inh: inactive

Results for O=C(CCN1C(=O)S/C(=C\c2ccc(F)cc2)C1=O)Nc1ccc(C(=O)O)c(O)c1 ?
GAA850 FXN act: inactive; ABHD5-PLIN5 inh: inactive; HIF act: 30

How did COc1ccc(CC(=O)OCC(=O)N(C)C2CCS(=O)(=O)C2)cc1OC (stereo unspecified) do in these assays?
GAA850 FXN act: inactive; ABHD5-PLIN5 inh: inactive; TAG inh: inactive; HIF act: inactive

How did CC(C)CN(C(=O)COC(=O)CNC(=O)c1sc2ccccc2c1Cl)C1CCS(=O)(=O)C1 (stereo unspecified) do in these assays?
GAA850 FXN act: inactive; ABHD5-PLIN5 inh: inactive; TAG inh: inactive; HIF act: inactive

How did CCN1CCN(Cc2ccc(NC(=O)c3ccc(C)c(NC(=O)c4cncc(-c5cccs5)c4)c3)cc2C(F)(F)F)CC1 do in these assays?
GAA850 FXN act: inactive; ABHD5-PLIN5 inh: 26.4; TAG inh: 116.7
